The subject of assay [1] is A549. Nature of the assay: Reduction of beta-casein expression level in cytosolic fraction of human A549 cells expressing Wnt2 by Western blotting. Format: functional, cell-based. (In western blotting, separated proteins are transferred to a membrane and probed.)
Assay [2] is described as follows: Inhibition of […] signaling in human A549 cells assessed as inhibition of cell proliferation after 24 hrs by MTT assay. The following applies: A549, 24 h. On the technique in general: Tetrazolium assays rely on reduction of a dye to a coloured formazan, in cell work by metabolically active cells.
Assay [3] relates to A549. Nature of the assay: Reduction of beta-casein expression level in nuclear fraction of human A549 cells expressing Wnt2 by Western blotting. Format: functional, cell-based.
Assay [4] can be described thus: Inhibition of […] signaling in human A549 cells assessed as inhibition of cell proliferation at 15% of IC50 concentration after 24 to 48 hrs by MTT assay. It is filed as cell-based.
Assay [5] is described as follows: Inhibition of […] signaling in human H460 cells assessed as inhibition of cell proliferation after 24 hrs by MTT assay. It is filed as cell-based.
The subject of assay [6] is A549. The assay is described as follows: Reduction of beta-casein expression level in human A549 cells expressing Wnt2 by Western blotting. It is filed as functional, cell-based.
The target of assay [7] is T1, Protein Wnt-2 (Homo sapiens) (UniProt P09544).
T1 sequence (whole entry): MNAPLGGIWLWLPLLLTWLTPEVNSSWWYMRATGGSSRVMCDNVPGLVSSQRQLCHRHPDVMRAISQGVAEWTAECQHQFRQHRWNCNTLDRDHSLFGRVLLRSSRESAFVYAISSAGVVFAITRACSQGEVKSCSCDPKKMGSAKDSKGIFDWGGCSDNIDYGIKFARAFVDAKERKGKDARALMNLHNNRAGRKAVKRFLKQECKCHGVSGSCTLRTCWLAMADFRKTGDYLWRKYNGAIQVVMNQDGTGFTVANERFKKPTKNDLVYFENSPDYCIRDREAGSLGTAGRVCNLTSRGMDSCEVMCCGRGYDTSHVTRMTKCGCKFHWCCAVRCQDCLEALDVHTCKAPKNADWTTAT
Nature of the assay: Inhibition of Wnt2 signaling pathway in human A549 cells assessed as inhibition of beta-casein-mediated Tcf/Lef transcriptional activity after 24 hrs by dual luciferase reporter gene assay relative to control. The arrangement: concentration or dose not given beside the values. The note with it: concentration not given here. Format: cell-based. An outline of the steps: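 A549/Wnt2 cells (4 × 10⁴) transiently co-transfected with 1 lg pSuperTopflash (eight Tcf sites upstream of firefly luciferase) or pSuperFopflash (mutated Tcf sites, negative control) plus 15 ng pRL-TK. Compounds applied at the proliferation IC₅₀, 37 °C, 24 h. Lysed; firefly and Renilla read by dual-luciferase. Firefly/Renilla ratio, triplicates, mean ± SEM, relative to untreated cells.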
On the technique in general: A reporter such as luciferase makes a cellular process visible.

Assay [8] concerns the target T1, Protein Wnt-2 (Homo sapiens). Nature of the assay: Inhibition of Wnt2 signaling pathway in human H460 cells assessed as inhibition of beta-casein-mediated Tcf/Lef transcriptional activity IC50 concentration after 24 hrs by dual luciferase reporter gene assay relative to control. Format: cell-based. The procedure, abridged: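 H460/Wnt2 cells transiently co-transfected with SuperTopflash and pRL-TK Renilla control. Compounds given at the A549 proliferation IC₅₀, 37 °C, 24 h. Dual firefly/Renilla luciferase read-out as normalized ratio, triplicates, mean ± SEM, versus untreated cells.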

The nature of assay [9]: Inhibition of […] signaling in human A549 cells assessed as inhibition of cell proliferation at 30% of IC50 concentration after 24 to 48 hrs by MTT assay. Format: cell-based.
Assay [10] can be described thus: Inhibition of […] signaling in human A549 cells assessed as inhibition of cell proliferation after 24 to 48 hrs by MTT assay. It is filed as cell-based. An outline of the steps: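 MTS proliferation assay in A549/Wnt2 cells. Cells seeded at 5 × 10³ per well and left about 24 h to attach. Compounds added at various concentrations; growth read at 24 and 48 h after treatment. MTS reagent for 30 min at 37 °C in CO₂, then absorbance at 490 nm.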

Calls of active or inactive are those of the source. No cut-off for these calls is given here. Bounds are passed on as bounds.

The term IC50 denotes the point on the concentration scale where inhibition reaches its midpoint. What is called inhibition is the share of the control response that was lost under treatment. As for `COc1cccc(C#Cc2nc3ccc(NC(=O)c4ccc(F)cc4)cc3nc2OC2CCN(C)CC2)c1`, the result in assay [1], in assay [3] and in [6] was Active. For the same molecule, the IC50 in assay [2] came to 3540 nM. For the same molecule, the inhibition entry in [4] and in assay [5] was “Active” each time.

On to `CCN(CC)CCOc1nc2cc(NC(=O)c3ccc(C)cc3)ccc2nc1C#Cc1ccc(OC)cc1C`, for which the result in [1], in assay [3] and in assay [6] was Active. Further, the 50% inhibitory concentration (IC50) in assay [2] amounted to 1780 nM. Besides, the inhibition entry in assay [4] and in assay [5] was “Active” throughout.

With `COc1ccc(C#Cc2nc3cc(F)ccc3nc2OCCOCCN(C)C)cc1`, the outcome in [1], in assay [3] and in assay [6] was Active. The IC50 in assay [2] came out at 2340 nM. Besides, the inhibition in assay [7] and in assay [8] was greater than 80% each time. Moreover, the inhibition result in [4], in assay [5] and in assay [9] was “Active” in each case.

For the molecule `COc1cccc2nc(OCCN3CCCC3)c(C#Cc3ccccc3)nc12`, the inhibition entry in assay [10] is “Dose-dependent effect”. The outcome in [1], in assay [3] and in [6] was Active. Moreover, the IC50 in [2] worked out at 1890 nM. Besides, the inhibition result in [4] and in [5] was “Active” each time.

Regarding `Cc1ccc(C#Cc2nc3ccc(NC(=O)N4CCN(c5ccccn5)CC4)cc3nc2OCCN2CCCC2)cc1`, the figures for the inhibition entry in assay [10] and in assay [7] were “Dose-dependent effect” and 30%, respectively. For the same molecule, the outcome in assay [1], in assay [3] and in assay [6] was Active. Moreover, the concentration for half-maximal inhibition (IC50) in assay [2] is 4760 nM. Moreover, the inhibition entry in [4] and in assay [5] was “Active” throughout.

Regarding `COc1nc2ccc(NC(=O)Nc3ccc(C(C)(C)C)cc3)cc2nc1NCCN1CCCCC1`, the outcome in assay [1], in assay [3] and in [6] was Active. Also, the IC50 in assay [2] came out at 5010 nM. Besides, the inhibition in assay [7] turned out to be 30%. In addition, the inhibition result in assay [4], in [5] and in [9] was “Active” throughout.

Turning to `CN1CCC[C@H]1COc1nc2ccc(N)cc2nc1C#Cc1ccccc1`, the result in [1], in assay [3] and in [6] was Active. Besides, the IC50 in [2] amounted to 3800 nM. In addition, the inhibition in [7] and in assay [8] was greater than 80% throughout. Moreover, the inhibition entry in [4] and in [5] was “Active” in each case.

For the molecule `CN(C)c1ccc(C#Cc2nc3cc(F)ccc3nc2OCCCN2CCCCC2)cc1`, the result in [1], in assay [3] and in [6] was Active. The IC50 in [2] came out at 3770 nM. Moreover, the inhibition in assay [7] turned out to be 30%. In addition, the inhibition result in assay [4] and in assay [5] was “Active” each time.

In the case of `CN(C)CCOc1nc2ccccc2nc1C#Cc1ccccc1`, the outcome in [1], in assay [3] and in assay [6] was Active. In addition, the IC50 in [2] stood at 758 nM. For the same molecule, the inhibition in assay [7] is 30%. The inhibition result in [4] and in assay [5] was “Active” throughout.

Consider `Cc1ccc(C#Cc2nc3ccccc3nc2OCCN2CCCC2)cc1`, for which the result in assay [1], in assay [3] and in assay [6] was Active. For the same molecule, the IC50 in assay [2] came to 1320 nM. Moreover, the inhibition entry in assay [4] and in assay [5] was “Active” each time.

In the case of `CCN(CC)CCOc1nc2cc(NC(=O)N(C)Cc3ccc(F)cc3)ccc2nc1C#Cc1ccc(N(C)C)cc1`, the result in [1], in [3] and in assay [6] was Active. Besides, the IC50 in [2] stood at 7900 nM. The inhibition in [7] was greater than 80%. Besides, the inhibition result in assay [4] and in assay [5] was “Active” in each case.

As for `Cc1cccc(C#Cc2nc3ccccc3nc2OCCCN2CCCCC2)c1`, the result in assay [1], in assay [3] and in assay [6] was Active. The IC50 in assay [2] was 1610 nM. For the same molecule, in [7], the inhibition amounted to 30%. For the same molecule, the inhibition result in assay [4] and in assay [5] was “Active” throughout.

For the molecule `Cc1ccc2nc(OCCC3CCCN3C)c(C#Cc3ccccc3)nc2c1` (stereo not given), the results for the inhibition entry in assay [10] and in assay [7] were “Dose-dependent effect” and 30%, respectively. Besides, the result in assay [1], in [3] and in [6] was Active. Also, the IC50 in [2] is 905 nM. The inhibition result in [4] and in [5] was “Active” throughout.

`COc1c(C[C@@H](C)OC(=O)Oc2ccc(O)cc2)c2c3c(C[C@@H](C)OC(=O)c4ccccc4)c(OC)c(=O)c4c(O)cc(OC)c(c5c(OC)cc(O)c(c1=O)c52)c43` [CALPHOSTIN C]: the IC50 in assay [2] came out at 3200 nM.
